Our source for the inhibition and Activity values is ChEMBL document CHEMBL4261627, “Design, synthesis and anti-melanogenic effect of cinnamamide derivatives” (Bioorg Med Chem, 2018).

Series [1] in a line: Antioxidant activity assessed as DPPH-radical scavenging activity at 1 mM incubated for 30 mins under dark condition. Type of series: functional. The method, boiled down: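 DPPH (0.2 mM in methanol, 180 µL) was mixed with 20 µL of compound from a 10 mM DMSO stock, giving 1 mM final. The mix was kept in the dark for 30 min and read at 517 nm, with L-ascorbic acid as reference. % scavenging = (Ac−As)/Ac × 100 against untreated control. Triplicate, mean ± SD.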
(In general: DPPH is a stable violet radical that fades when it is reduced.)

The subject of series [2] is B16-F10. Nature of the series: Antimelanogenic activity in mouse B16F10 cells assessed as inhibition of alpha-MSH-stimulated melanin synthesis at 25 uM measured after 24 hrs. Type of series: functional. The settings on record: B16-F10, 24 h. The method, boiled down: (§1)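 B16F10 cells were seeded at 5x10^4 cells/well and grown 24 h at 37 °C in 5% CO2. […] After PBS washes, melanin was dissolved in 1 N NaOH and read as absorbance at 405 nm. Triplicate, mean ± SEM.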

Series [3] concerns B16-F10. Nature of the series: Cytotoxicity against mouse B16F10 cells up to 25 uM after 24 hrs by WST8 assay. Format: cell-based. The settings on record: b16-f10, 24 h. A digest of the protocol:
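B16F10 cells (from DMEM/10% FBS culture) were seeded at 1x10^4 cells/well and held 24 h at 37 °C, 5% CO2. Compound (0, 5, 10, 25 µM) was added for a further 24 h. WST-8 reagent was then applied for 30 min to 2 h at 37 °C and OD read at 450 nm. Viability expressed as % of control; triplicate.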
(In general: Tetrazolium assays rely on reduction of a dye to a coloured formazan, in cell work by metabolically active cells.)

Series [4] has as its system B16-F10. The series is described as follows: Antimelanogenic activity in mouse B16F10 cells assessed as inhibition of alpha-MSH-stimulated melanin synthesis at 10 uM measured after 24 hrs. Format: functional, cell-based. A digest of the protocol: as §1
Series [5] has as its target T1, Tyrosinase (Mus musculus) (UniProt P11344).
T1 sequence (whole entry): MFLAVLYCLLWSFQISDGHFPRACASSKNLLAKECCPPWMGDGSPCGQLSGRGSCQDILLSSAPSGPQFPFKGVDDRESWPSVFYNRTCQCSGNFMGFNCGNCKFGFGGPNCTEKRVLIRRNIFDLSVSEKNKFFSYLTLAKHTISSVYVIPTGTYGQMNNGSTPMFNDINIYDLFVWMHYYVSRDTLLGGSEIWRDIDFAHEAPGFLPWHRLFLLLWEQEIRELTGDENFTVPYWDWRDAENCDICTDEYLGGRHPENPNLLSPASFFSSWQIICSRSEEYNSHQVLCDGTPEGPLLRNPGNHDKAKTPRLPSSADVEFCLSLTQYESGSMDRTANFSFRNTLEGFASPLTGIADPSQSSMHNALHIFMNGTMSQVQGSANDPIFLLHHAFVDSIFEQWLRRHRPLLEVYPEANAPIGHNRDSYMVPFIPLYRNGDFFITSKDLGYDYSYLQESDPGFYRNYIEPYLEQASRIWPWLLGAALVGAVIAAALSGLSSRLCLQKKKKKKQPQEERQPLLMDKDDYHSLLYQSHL
The series is described as follows: Inhibition of tyrosinase in alpha-MSH stimulated mouse B16F10 cells at 10 uM using L-dopa as substrate pretreated for 24 hrs followed by substrate addition and measured after 30 mins. The method, boiled down:
(§2)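 Cells were lysed in pH 6.8 phosphate buffer with 0.1 mM PMSF and 1% Triton X-100, frozen at −80 °C, and spun. Supernatant (80 µL) was incubated with 20 µL of 10 mM L-dopa at 37 °C for 30 min and read at 500 nm. Triplicate.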

The target in series [6] is T1, Tyrosinase (Mus musculus). To be noted: 400 uM.
For series [7], the target named is T1, Tyrosinase (Mus musculus). The series is described as follows: Inhibition of tyrosinase in alpha-MSH stimulated mouse B16F10 cells using L-dopa as substrate pretreated for 24 hrs followed by substrate addition and measured after 30 mins. A digest of the protocol: as §2

Take `COc1cc(/C=C/C(=O)N2CCCC2)ccc1O`: the inhibition (commonly the percentage by which the read-out fell short of the control) in series [1] is 82.1%.
Consider `O=c1cc(CO)occ1O` [KOJIC ACID], for which the inhibition at 25 µM in series [2] was determined as 37.6%.
In the case of `O=C(/C=C/c1ccc(O)c(O)c1)N1CCCCC1`, the inhibition in series [1] was determined as 82.8%.
On to `O=C(/C=C/c1ccc(O)cc1)N1CCCCC1`, for which the inhibition in series [1] turned out to be 0.91%.
Still for that read-out and setting: the same measure for `COc1ccc(/C=C/C(=O)N2CCCC2)cc1O`: 34.2%.
On the same count and under the same terms, the same measure for `COc1ccc(/C=C/C(=O)N2CCCCC2)cc1O`: 37.6%; for `O=C(/C=C/c1ccc(O)cc1)N1CCCC1`: 3.51%.
Consider `O=C(/C=C/c1ccc(O)cc1O)N1CCCCC1`, for which, in series [2], the inhibition at 25 µM stood at 61.8%. Also, the Activity entry in series [3] is listed as “Non-Toxic”. For the same compound, the inhibition in series [1] was 30.7%; in series [4], “Dose-dependent effect”; in series [5], 23.3%.
`OC[C@H]1O[C@@H](Oc2ccc(O)cc2)[C@H](O)[C@@H](O)[C@@H]1O` gave an inhibition in series [6] of 51.7%.
Take `O=C(/C=C/c1ccc(O)cc1O)N1CCCC1`: the inhibition at 25 µM in series [2] came to 78.3%. Also, the Activity result in series [3] is listed as “Non-Toxic”. The inhibition was 22.3% in series [1], “Dose-dependent effect” in series [4], “Dose-dependent effect” in series [7] and 38.3% in series [5].
As to `O=C(/C=C/c1ccc(O)c(O)c1)N1CCCC1`, the inhibition in series [1] came out at 83.2%.
For the compound `O=C1O[C@H]([C@@H](O)CO)C(O)=C1O`, in series [1], the inhibition amounted to 84.6%.
On to `COc1cc(/C=C/C(=O)N2CCCCC2)ccc1O`, for which the inhibition at 25 µM in series [2] was found to be 72.7%. For the same compound, in series [3], the Activity entry is “Non-Toxic”. Also, the inhibition in series [1] is 80.7%; in series [4], “Dose-dependent effect”; in series [7], “Dose-dependent effect”; in series [5], 44%.
